The entries come from a sample that favours hits as a whole.
Diaphorase act: activates diaphorase or chemically reduces, flagging diaphorase assay artifacts | Diaphorase/resazurin coupled assay, resorufin fluorescence, 16 min; active compounds read high; 1 = vehicle wells, 0 = NADH-free wells | activation factor at 20 µM | actives 0.005% (n = 190,000);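 active = diaphorase activity raised at least twofold by the compound at 20 µM; inactive = activation factor below 2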
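Assay system: Purified diaphorase enzyme from Clostridium kluyveri | Amount: Enzyme 0.07 U/mL final | Dosing: Compound 20 µM once, DMSO 1% | Timing: 16 min reaction at room temperature | Detection: Fluorescence, excitation 544 nm and emission 590 nm | Evaluation: Higher resorufin formation from activation or reduction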
Lmaj promast: reduces viability of Leishmania major promastigotes | actives 9% (n = 200,000) | inhibition, % at 10 µM | resazurin fluorescence viability;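 note: promastigotes grown with compound for 44 hours at 28 °C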
PfGluPho inh: PfG6PD (Plasmodium falciparum) enzyme inhibition | PfGluPho enzyme, NADPH resazurin-diaphorase fluorescence | inhibition, % at 20 µM | actives 0.78% (n = 350,000) | AID 504690;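 active = inhibition reaching at least a set limit at 20 µM in the primary screen, cut at about 59% in these data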
Diaph inh CS: counter-screen for diaphorase-based assays: diaphorase inhibitors and chemical oxidizers; diaphorase resazurin-to-resorufin fluorescence, NADH, 16 min; bacterial (C. kluyveri) enzyme, not human; inhibition, % at 20 µM; actives 0.69% (n = 190,000); AID 1217;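 active = primary screen inhibition at 20 µM above a set limit, cut at about 50% in these data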
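System: Diaphorase enzyme from Clostridium kluyveri | Amount: Enzyme working solution with 0.14 U/mL diaphorase | Benchmarks: No-NADH positive control and DMSO neutral control | Signal: Fluorescence of resorufin formed from resazurin, Ex 544/Em 590 nm | Schedule: 16-min room-temperature incubation before reading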
G6PDH counter: L. mesenteroides G6PDH inhibition counter-screen. Purified L. mesenteroides G6PDH, diaphorase/resazurin coupled fluorescence, 45 min. inhibition, % at 5 µM. actives 0.12% (n = 200,000). AID 1020
DTT redox prof: compounds producing H2O2 with reducing agent – biochemical, NIH compound library profiling, artefact control for MLSCN library redox annotation, primary screen. DTT-dependent redox cycling H2O2, phenol red/HRP absorbance; 100% = 100 µM peroxide control, 0% = buffer. activation, % at 10 µM. actives 0.03% (n = 200,000). AID 878;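 active = activation of at least 50% relative to the plate's high and low controls in the primary single-dose screen; inactive = activation below 50%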;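 note: compound incubated with DTT at 0.8 mM final as the reducing agent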
Large screens that a line does not name were inactive. Cut-off read from the data, not from the text of the source, unless noted: active = inhibition above about 50%; inactive = the rest.

Cc1cccc(NS(=O)(=O)c2ccc(C)c(C(=O)N(C)C3CCN(C)CC3)c2)c1	none (no result: Diaphorase act, Lmaj promast, Diaph inh CS, G6PDH counter, DTT redox prof)
CCOC(=O)c1ccc(NC(=O)CN2C(=O)CSCC2=O)cc1	none
CCCOc1ccc2c(CC)cc(=O)oc2c1C	none
COc1ccc(NS(=O)(=O)c2cc3c4c(c2)CCN4C(=O)CC3)c(OC)c1	none (no result: Diaphorase act, Lmaj promast, Diaph inh CS, G6PDH counter, DTT redox prof)
CCN(CC)CCNC(=O)c1ccc(NC(=O)c2ccc(F)cc2F)cc1	none
S=C(NCCN1CCOCC1)N/N=C/c1ccccc1	none
CC(C)CNC1=CC(=O)CC(c2ccco2)C1 (stereo not given)	Diaph inh CS 61
O=C1c2ccccc2C(=O)N1CCCCN(C(=O)c1ccco1)c1ccc(Cl)cc1	none
Cc1c(OCC(=O)NCC2CCC(C(=O)O)CC2)ccc2c(-c3ccccc3)cc(=O)oc12 (stereo not given)	none (no result: Diaphorase act, Lmaj promast, Diaph inh CS, G6PDH counter, DTT redox prof)
Cc1cccc(C)c1NC(=S)N(Cc1ccccc1)Cc1cccnc1	Lmaj promast 88.9
CCCCN1C(=O)C(CC(=O)NC2CC2)CC(C(=O)N(CC)CC)=C1C (stereo not given)	none (no result: Diaphorase act, Lmaj promast, Diaph inh CS, G6PDH counter, DTT redox prof)
CCCCN(C(=O)c1c(CC)noc1C)c1c(N)n(CCCC)c(=O)[nH]c1=O	none (no result: Diaphorase act, Lmaj promast, Diaph inh CS, G6PDH counter, DTT redox prof)
COc1ccc(OC)c(-c2cc(C(=O)Nc3c(C)nn(Cc4ccc(Cl)cc4)c3C)no2)c1	Lmaj promast 52
COCCCNCCOCCOc1c(OC)cccc1OC	Lmaj promast 83.0
Cc1cc(NC(=O)CCCn2cnc([N+](=O)[O-])n2)no1	none
Cc1cccc(-c2oc3ccccc3c2C#CCCO)c1	none (no result: Diaphorase act, Lmaj promast, Diaph inh CS, G6PDH counter, DTT redox prof)
Cc1ccc(CNC(=O)CN(c2cccc([N+](=O)[O-])c2)S(=O)(=O)c2ccccc2)cc1	Lmaj promast 97
O=C(NC1CCCCCCC1)c1c(O)c2ccccc2[nH]c1=O	none
c1ccc(CN2CCN(CCOCCOc3ccc4c(c3)CCC4)CC2)cc1	none
O=C(NCc1ccc2c(c1)OCO2)C1CCN(S(=O)(=O)N2CCCCC2)CC1	none
COc1cccc2cc(-c3ccccc3)oc12	none (no result: Diaphorase act, Lmaj promast, Diaph inh CS, G6PDH counter, DTT redox prof)
Clc1ccc(Sc2ccc(/C=N/n3cnnc3)o2)cc1	Lmaj promast 66.0
Cc1ccc(C(=O)Nc2cccc(N(C)S(C)(=O)=O)c2)cc1S(=O)(=O)Nc1ccccc1	Lmaj promast 75
Cc1ccc2c(c1)C(c1ccc([N+](=O)[O-])cc1)=NNC(c1ccc(Br)cc1)=N2	Lmaj promast 53.4
COc1ccc(-c2cc(=O)n(CCC#N)[nH]2)cc1	Lmaj promast 96.0
O=C(Nc1nc(-c2ccccc2)cs1)C1CCCN(S(=O)(=O)c2cccc([N+](=O)[O-])c2)C1 (stereo not given)	Lmaj promast 93
Cc1ccc(N2CCN(c3ccc(C)cc3)C2c2ccncc2)cc1	Lmaj promast 92.2
O=C(O)c1ccccc1C(=O)N1CCN(Cc2ccc3c(c2)OCO3)CC1	none (no result: Diaphorase act, Lmaj promast, Diaph inh CS, G6PDH counter, DTT redox prof)
CCCCN(Cc1cc2cc(C)ccc2[nH]c1=O)C(=O)c1ccccn1	none (no result: Diaphorase act, Lmaj promast, Diaph inh CS, G6PDH counter, DTT redox prof)
COc1cc(S(=O)(=O)N(Cc2cccs2)CC2CCCO2)ccc1-n1cnnn1 (stereo not given)	Lmaj promast 55
CCOC(=O)C1CCCN(C(=O)c2ccc(C)cc2O)C1 (stereo not given)	none
COc1ccc(/C=N/NC(=O)c2cc(O)c(O)c(O)c2)cc1Cn1cc([N+](=O)[O-])cn1	Diaph inh CS 66
CCC(C)Nc1nnnc2c1sc1nc3c(cc12)COC(C)(C)C3 (stereo not given)	Lmaj promast 50
CC(O)c1nc2cc([N+](=O)[O-])ccc2n1Cc1ccccc1 (stereo not given)	none (no result: Diaphorase act, Lmaj promast, Diaph inh CS, G6PDH counter, DTT redox prof)
COc1ccc2c(-c3cc4ccc(OCc5ccc(F)cc5)cc4oc3=O)cc(=O)oc2c1	Lmaj promast 52
CCOc1cc(/C=C/c2ccc3cccc([N+](=O)[O-])c3n2)ccc1O	Lmaj promast 73
Cc1ccc(NC(=S)NCCN(C2CCCCC2)C2CCCC2)cc1C	Lmaj promast 64
COc1ccc(C(=O)C(CN2CCCC2)c2ccccc2)cc1 (stereo not given)	Lmaj promast 100
Cc1cccc(-c2nnc(SCC(=O)N3c4ccccc4CCc4ccccc43)n2C)c1	Lmaj promast 91
COc1ccccc1Nc1nc(-c2sc(NC(=O)c3ccc([N+](=O)[O-])cc3)nc2C)cs1	none (no result: PfGluPho inh)
O=C(NCc1cccnc1)C(=O)NCC(c1ccco1)N1CCOCC1 (stereo not given)	none
Cc1ccc(-c2nn(CCC(=O)NN3CCOCC3)c(=O)c3ccccc23)cc1	none (no result: Diaphorase act, Lmaj promast, Diaph inh CS, G6PDH counter, DTT redox prof)
COc1ccc(N2CCN(C(c3cccs3)c3nnnn3C3CCCC3)CC2)cc1 (stereo not given)	none
COc1ccccc1NC(=S)N(Cc1ccccc1)Cc1cccnc1	none
CCOC(=O)N1Cc2cc3ccccc3nc2C1	none (no result: Diaphorase act, Lmaj promast, Diaph inh CS, G6PDH counter, DTT redox prof)
C(=N\Nc1nc2ccccc2[nH]1)/C1CCCCC1	Lmaj promast 68.1
O=c1cc(-c2ccccc2)[nH]n1-c1ccccc1	none (no result: Diaphorase act, Lmaj promast, Diaph inh CS, G6PDH counter, DTT redox prof)
Cc1ccc(C(=O)NCC(=O)OCC(=O)Nc2cc(C)c(C)cc2[N+](=O)[O-])cc1	none
COc1ccc(C(CC(=O)Nc2ccccc2OC)n2cccc2)cc1 (stereo not given)	Lmaj promast 54.4
CSc1ccc(CNc2ccccc2)cc1	Lmaj promast 99.5 (no result: PfGluPho inh)
COc1ccccc1N1CCN(C(=O)CSc2ncccc2-c2nc3ccccc3[nH]2)CC1	Lmaj promast 50
CN(C)CCCOc1nc2c(c(=O)n(C)c(=O)n2C)n1C	none
COc1ccc(C)cc1S(=O)(=O)N(CC(=O)Nc1cccc([N+](=O)[O-])c1)c1ccc(C)c(C)c1	Lmaj promast 50
CC12CCC(C(=O)N(CSC(=S)N/N=C\c3ccccc3)C1=O)C2(C)C (stereo not given)	Diaph inh CS 58
CCc1c(O)cc2n(c1=O)-c1ccc(Cl)cc1C2(C)C	Lmaj promast 71.1
O=c1[nH]c(N/N=C/c2ccccc2)nc2ccccc12	Lmaj promast 58
Oc1c(CN2CCOCC2)cc(COCc2ccccc2)c2cccnc12	Lmaj promast 100.5, Diaph inh CS 52.8
O=C(O)C1C2CCC(O2)C1C(=O)Nc1ccccc1Br (stereo not given)	none (no result: Diaphorase act, Lmaj promast, Diaph inh CS, G6PDH counter, DTT redox prof)
CCOc1ccc(NC(=S)N(CCOC)C(C)c2cccnc2)cc1 (stereo not given)	Lmaj promast 72.9
